pIC50: −log10 of the molar value. The source made the active and inactive calls. No cut-off for these calls is given here.
Columns and labels:
[1] = Half life in CD-1 mouse at 1 mg/kg, iv; format: ADME, organism-based; design: dose 1 mg/kg, route intravenous; conditions: in vivo
In short: (§1)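 Mouse PK. IV via the lateral tail vein in 3% DMSO/30% Solutol/67% PBS, or oral gavage in 100% PEG400, 100 μL dose volume, after an overnight fast. Trunk blood was taken from three mice per time point over 6 h. Plasma was acetonitrile-precipitated and analysed by LC-MS/MS. Parameters were derived noncompartmentally.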

[2] = Volume of distribution in CD-1 mouse at 1 mg/kg, iv; format: ADME, organism-based; design: dose 1 mg/kg, route intravenous; conditions: in vivo
In short: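 Mouse IV PK: lateral tail vein dosing, 100 μL in 3% DMSO/30% Solutol/67% PBS; trunk blood from three mice per time point over 6 h. Plasma precipitated with acetonitrile, drug quantified by LCMS/MS against internal standard; noncompartmental analysis.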

[3] = Plasma clearance in Beagle dog at 1 mg/kg, iv; format: ADME, organism-based, Canis lupus familiaris; design: dose 1 mg/kg, route intravenous
In short: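 IV PK: rats via lateral tail vein (1 mL/kg; 3% DMSO/30% Solutol/67% PBS), serial tail-vein blood over 6 h. Dogs and monkeys via saphenous vein (0.5 mL/kg in 40% HPβCD), femoral-vein blood over 24 h. Acetonitrile protein precipitation, LCMS/MS; noncompartmental parameters from individual animals, n = 3, mean ± SEM.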

[4] = Half life in cynomolgus monkey at 1 mg/kg, iv; format: ADME, organism-based, Macaca fascicularis; design: dose 1 mg/kg, route intravenous; conditions: in vivo
In short: (§2)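 Dog and monkey PK. IV 0.5 mL/kg in 40% HPβCD via the saphenous vein. Oral dosing was 1 mL/kg by gavage in dogs and 2 mL/kg by nasogastric tube in monkeys, after an overnight fast. Serial femoral-vein blood was taken into heparin over 24 h. Plasma was acetonitrile-precipitated and analysed by LC-MS/MS. Parameters were noncompartmental, n = 3, mean ± SEM.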

[5] = Cmax in SCID mouse at 10 mg/kg, po; format: ADME, organism-based; design: dose 10 mg/kg, route oral; conditions: in vivo; in short: as §1
[6] = Tmax in Sprague-Dawley rat at 10 mg/kg, po; format: ADME, organism-based; design: dose 10 mg/kg, route oral; conditions: in vivo
In short: (§3)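 PK: overnight-fasted animals. Rat oral gavage 5 mL/kg in 40% HPβCD, serial tail-vein blood over 6 h. Dog oral gavage 1 mL/kg, monkey nasogastric 2 mL/kg, femoral-vein blood over 24 h. Plasma protein-precipitated with acetonitrile, LCMS/MS with internal standard; noncompartmental analysis, individual animals n = 3, mean ± SEM.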

[7] = Oral bioavailability in Sprague-Dawley rat at 10 mg/kg; format: ADME, organism-based; conditions: in vivo; in short: as §3
[8] = Oral bioavailability in Beagle dog at 10 mg/kg; format: ADME, organism-based, Canis lupus familiaris; conditions: in vivo; in short: as §3
[9] = AUC in cynomolgus monkey at 10 mg/kg, po; format: ADME, organism-based, Macaca fascicularis; design: dose 10 mg/kg, route oral; conditions: plasma; in short: as §2
SK-N-AS = test: Antitumor activity against human SK-N-AS cells expressing wild type ALK assessed as growth inhibition administered as po bid; format: functional, organism-based
Rattus norvegicus = test: Ratio of Cmax at 10 mg/kg, po to Cmax at 100 mg/kg, po in rat; format: ADME, organism-based; conditions: in vivo
In short: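 Oral dose-escalation PK study in rats at 10, 30, 55 and 100 mg/kg. […] The ratio compares the 10 mg/kg value with the 100 mg/kg value.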

[10] = Plasma concentration in SCID mouse xenografted with human KARPAS299 cells expressing NPM-ALK at 30 mg/kg, po after 24 hrs by LC-MS/MS analysis; format: ADME, organism-based, KARPAS-299; design: dose 30 mg/kg, route oral
In short: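 Pharmacodynamic study: SCID mice bearing subcutaneous Karpas-299 xenografts given single 30 mg/kg oral dose; plasma drug levels measured by LCMS/MS, reported as mean ± SEM.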

[11] = Plasma concentration in SCID/beige mouse xenografted with human KARPAS299 cells expressing NPM-ALK at 30 mg/kg, po bid after 2 hrs post last dose by LC-MS/MS analysis; format: ADME, organism-based, KARPAS-299; design: dose 30 mg/kg, route oral
In short: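 Female SCID/beige mice (6–8 weeks), Karpas-299 cells implanted sc in left flank; at ~600 mm³ randomized (8–10/group), dosed orally in PEG400, 100 μL, b.i.d. for 12 days. Body weight every 2–3 days; plasma and tumor sampled 2 h after final dose, drug by LCMS/MS; Mann–Whitney rank sum statistics.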

[12] = target: NUAK family SNF1-like kinase 1 (Homo sapiens, UniProt O60285); test: Inhibition of human ARK5
NUAK family SNF1-like kinase 1, sequence (O60285 whole entry): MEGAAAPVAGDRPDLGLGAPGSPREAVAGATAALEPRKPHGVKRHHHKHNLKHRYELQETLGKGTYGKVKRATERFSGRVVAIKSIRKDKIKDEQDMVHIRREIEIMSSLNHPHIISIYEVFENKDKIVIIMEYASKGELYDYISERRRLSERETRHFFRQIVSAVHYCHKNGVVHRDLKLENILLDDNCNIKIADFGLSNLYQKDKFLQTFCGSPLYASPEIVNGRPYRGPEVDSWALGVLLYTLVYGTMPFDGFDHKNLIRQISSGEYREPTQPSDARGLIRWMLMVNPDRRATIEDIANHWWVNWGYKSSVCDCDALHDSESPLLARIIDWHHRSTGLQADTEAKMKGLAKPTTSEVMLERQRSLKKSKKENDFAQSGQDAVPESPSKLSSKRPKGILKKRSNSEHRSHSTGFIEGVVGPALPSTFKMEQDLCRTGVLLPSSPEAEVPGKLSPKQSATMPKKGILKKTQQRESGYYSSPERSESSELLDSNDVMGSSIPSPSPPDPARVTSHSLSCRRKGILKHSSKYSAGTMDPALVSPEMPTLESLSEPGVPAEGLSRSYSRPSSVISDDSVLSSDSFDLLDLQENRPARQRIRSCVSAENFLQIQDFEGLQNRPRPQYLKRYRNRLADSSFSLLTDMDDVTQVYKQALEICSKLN

[13] = target: Ribosomal protein S6 kinase alpha-2 (Homo sapiens, UniProt Q15349); conditions: 1 uM
Ribosomal protein S6 kinase alpha-2, sequence (Q15349 whole entry): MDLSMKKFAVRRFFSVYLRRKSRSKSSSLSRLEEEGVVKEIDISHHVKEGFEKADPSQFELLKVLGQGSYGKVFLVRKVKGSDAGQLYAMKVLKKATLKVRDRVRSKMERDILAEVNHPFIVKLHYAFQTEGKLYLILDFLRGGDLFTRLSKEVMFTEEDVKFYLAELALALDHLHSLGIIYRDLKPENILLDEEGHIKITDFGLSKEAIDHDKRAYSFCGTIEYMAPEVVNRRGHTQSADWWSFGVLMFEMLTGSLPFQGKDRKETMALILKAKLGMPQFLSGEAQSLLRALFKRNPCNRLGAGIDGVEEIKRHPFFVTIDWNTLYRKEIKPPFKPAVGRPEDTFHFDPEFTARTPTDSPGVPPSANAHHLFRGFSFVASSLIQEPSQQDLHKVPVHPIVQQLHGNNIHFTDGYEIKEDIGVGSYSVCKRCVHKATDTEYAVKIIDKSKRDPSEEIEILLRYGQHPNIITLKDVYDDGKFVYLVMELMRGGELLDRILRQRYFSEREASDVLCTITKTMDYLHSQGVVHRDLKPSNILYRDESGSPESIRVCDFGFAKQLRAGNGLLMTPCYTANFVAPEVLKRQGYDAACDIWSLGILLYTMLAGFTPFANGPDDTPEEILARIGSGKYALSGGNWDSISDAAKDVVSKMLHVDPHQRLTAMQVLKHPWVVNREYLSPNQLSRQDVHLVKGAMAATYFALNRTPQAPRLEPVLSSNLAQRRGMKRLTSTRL

[14] = target: Mitogen-activated protein kinase kinase kinase kinase 2 (Homo sapiens) (UniProt Q12851); conditions: 1 uM
Mitogen-activated protein kinase kinase kinase kinase 2 (Homo sapiens), sequence (Q12851 whole entry): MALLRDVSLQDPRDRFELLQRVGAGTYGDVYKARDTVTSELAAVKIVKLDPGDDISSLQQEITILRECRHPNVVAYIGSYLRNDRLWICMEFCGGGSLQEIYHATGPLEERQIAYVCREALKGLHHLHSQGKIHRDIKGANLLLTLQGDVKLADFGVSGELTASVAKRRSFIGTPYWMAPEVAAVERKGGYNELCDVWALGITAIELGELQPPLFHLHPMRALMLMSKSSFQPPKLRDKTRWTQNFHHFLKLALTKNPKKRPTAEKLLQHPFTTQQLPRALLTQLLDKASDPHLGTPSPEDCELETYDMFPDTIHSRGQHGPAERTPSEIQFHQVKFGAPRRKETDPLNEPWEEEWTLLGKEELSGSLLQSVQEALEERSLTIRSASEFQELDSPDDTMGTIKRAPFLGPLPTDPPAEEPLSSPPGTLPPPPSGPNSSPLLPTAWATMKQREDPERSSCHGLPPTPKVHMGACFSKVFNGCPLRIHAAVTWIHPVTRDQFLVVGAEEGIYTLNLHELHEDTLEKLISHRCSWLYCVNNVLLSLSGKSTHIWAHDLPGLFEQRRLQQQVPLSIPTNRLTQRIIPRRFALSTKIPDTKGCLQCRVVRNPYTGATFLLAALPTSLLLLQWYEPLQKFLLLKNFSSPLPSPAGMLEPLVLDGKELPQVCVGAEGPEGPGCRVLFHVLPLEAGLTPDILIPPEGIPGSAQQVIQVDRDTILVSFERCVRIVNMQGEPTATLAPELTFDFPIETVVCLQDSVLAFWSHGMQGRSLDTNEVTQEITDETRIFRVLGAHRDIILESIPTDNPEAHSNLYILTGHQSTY

half-life [1]: 0.7 h
Vd [2]: 1.8 L/kg
clearance [3]: 40 mL/min/kg
half-life [4]: 1.2 h
Cmax [5]: 2750 ng/mL
Tmax [6]: 1.3 h
bioavailability [7]: 50%
bioavailability [8]: 52%
AUC [9]: 954 ng·h/mL
Ratio (Rattus norvegicus): 9
concentration at 24 h [10]: 12 ng/mL
concentration at 2 h [11]: 4270 ng/mL
pIC50 [12]: 7.59
inhibition [13]: > 90%
inhibition [14]: > 90%
SMILES: COc1c(Nc2ncc(Cl)c(N[C@H]3[C@@H](C(N)=O)[C@@H]4C=C[C@H]3C4)n2)ccc2c1CC[C@@H](N1CCOCC1)CC2
growth inhibition (GI) (SK-N-AS): inactive

Reference: ChEMBL document CHEMBL2062375, “Discovery of an orally efficacious inhibitor of anaplastic lymphoma kinase” (J Med Chem, 2012)
